Test results as given in PubChem BioAssay.
Calls of active or inactive are those of the source.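 How the source made its calls, unless noted: active means fluorescence slope higher than the sample average by over 3 SD (cut at about -0.22 in these data, passing the limit was not always enough); inactive means the rest.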

What was measured:
[1] = inhibitors of TNFa-induced NFkB p65 translocation, primary screen, imaging, HUVEC, MLSMR starter and 10KST1 sets (AID 438;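 active means inhibition above 20% together with a positive visual image hit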;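 further: compound added about 3h40 before a 20 min TNFalpha stimulation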;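 on inhibition: signal is the nuclear over cytoplasmic p65 intensity ratio per well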); details: HUVEC TNFa-induced p65 nuclear translocation; cell count: measured here: nuclei count (cytotoxicity indicator), at 2.08 µM; inhibition: at 2 µM, stronger effect = higher value, 0% TNFa-plus-vehicle, 100% no-TNFa wells
[2] = inhibitors of mutant huntingtin aggregation, primary screen, imaging, exon1htt(103Q)mCFP cells, high-content imaging (AID 483;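 active means visual image review flags a hit and inhibition of aggregation exceeds 20%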;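 further: compound exposure lasted 3 days before fixation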;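 on nuclei count: percent of the per-plate median nuclei count of sample wells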); details: exon1htt(103Q)mCFP cell line, aggregate imaging, at 2 µM; inhibition of aggregation: stronger effect = higher value; nuclei count: measured here: cell count, toxicity
[3] = inhibitors of E-selectin induction by TNFa, primary screen, imaging, HUVEC, immunofluorescence, MLSMR starter and 10KST1 sets (AID 487;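 active means visually confirmed hit in the image check and inhibition above 20%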;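 on inhibition: signal is fraction of cell area covered by stained E-selectin grains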;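 on nuclei count: 100% = median nuclei count of all wells on the same plate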); details: HUVEC TNFalpha-induced E-selectin immunofluorescence imaging, at 2 µM; inhibition: stronger effect = higher value; nuclei count: measured here: cell number, toxicity
[4] = target: Voltage-gated potassium channel subunit beta-2 (Rattus norvegicus) (UniProt P62483); experiment: KvBeta enzyme negative modulators, primary screen, biochemical, NADPH fluorescence (AID 622); details: recombinant KvBeta, 4-cyanobenzaldehyde reduction, at 10 µM, stronger effect = higher value;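 further: slope of raw intensity against log time taken from 70 to 1610 s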
[5] = target: Voltage-gated potassium channel subunit beta-2 (Rattus norvegicus) (UniProt P62483); experiment: KvBeta positive modulators, primary screen, biochemical, NADPH fluorescence (AID 623;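 active means NADPH fluorescence slope more negative than the mean of all samples by about 3 SD, 99.7% confidence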;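 further: fluorescence intensity change per second fitted from 20 to 320 s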); details: Recombinant KvBeta, NADPH fluorescence decrease slope, 10 min; at 10 µM; stronger effect = lower value
[6] = target: Muscarinic acetylcholine receptor M4 (Homo sapiens) (UniProt P08173); experiment: compounds altering M4/GIRK thallium flux, either direction, primary screen, M4 allosteric agonist project, cell-based, HEK293 M4/GIRK, BTC-AM (AID 625;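 active means fluorescence slope after compound addition differing from the mean of all tested samples at 99.7% confidence, mostly higher but some lower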;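 further: thallium influx through GIRK channels coupled to M4 in HEK293 cells with BTC-AM dye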); details: at 10 µM, actives lie on both sides
Method in brief: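 assay system = HEK293 cells with M4 receptor and GIRK channels | medium = pH 7.3 thallium assay buffer | doses = 10 µM final, single point | timing = cells overnight at 37 °C, BTC-AM loading 1 h, reads 2 min total | signal = BTC-AM fluorescence, 1 Hz kinetic reads | read-out = post-addition slope, 15–24 s, of baseline-normalized fluorescence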

[7] = inhibitors of Sendai virus-induced IRF3 signaling, primary screen, TLR/RLR signaling modifier project, cell-based, Sendai virus stimulus, luciferase, 10K MLSCN set (AID 602276;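 active means inhibition at or above 50% at 10 µM; inactive means inhibition below 50%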;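 further: firefly luciferase from ISG56 promoter only with Renilla not read in this screen; 0% = Sendai virus plus DMSO and 100% = medium plus DMSO without virus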); details: HEK293 RL24 IRF3 luciferase reporter, at 10 µM, stronger effect = higher value
[8] = inhibitors of poly I:C-induced TLR3 signaling, primary screen, cell-based, poly I:C stimulus, luciferase, 10K MLSCN set (AID 602277;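 active means inhibition of the reporter signal at or above 50%; inactive means inhibition below 50%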); details: HEK293-TLR3 RL24 IRF3 luciferase reporter, at 10 µM, stronger effect = higher value

Sequence of Muscarinic acetylcholine receptor M4 (Homo sapiens) (P08173 whole entry, looked up): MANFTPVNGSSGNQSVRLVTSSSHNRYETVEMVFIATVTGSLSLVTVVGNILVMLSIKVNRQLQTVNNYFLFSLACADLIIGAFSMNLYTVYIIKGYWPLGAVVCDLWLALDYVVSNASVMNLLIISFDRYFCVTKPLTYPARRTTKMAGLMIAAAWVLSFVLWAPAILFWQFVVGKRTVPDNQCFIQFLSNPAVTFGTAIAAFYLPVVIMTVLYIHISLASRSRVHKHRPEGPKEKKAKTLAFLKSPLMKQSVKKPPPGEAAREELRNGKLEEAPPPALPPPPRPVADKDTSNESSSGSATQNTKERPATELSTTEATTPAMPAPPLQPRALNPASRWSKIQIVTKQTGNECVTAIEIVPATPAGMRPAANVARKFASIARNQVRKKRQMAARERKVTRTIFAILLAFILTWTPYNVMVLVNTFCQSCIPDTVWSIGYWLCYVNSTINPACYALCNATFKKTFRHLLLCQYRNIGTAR
Sequence of Voltage-gated potassium channel subunit beta-2 (Rattus norvegicus) (P62483 whole entry, looked up): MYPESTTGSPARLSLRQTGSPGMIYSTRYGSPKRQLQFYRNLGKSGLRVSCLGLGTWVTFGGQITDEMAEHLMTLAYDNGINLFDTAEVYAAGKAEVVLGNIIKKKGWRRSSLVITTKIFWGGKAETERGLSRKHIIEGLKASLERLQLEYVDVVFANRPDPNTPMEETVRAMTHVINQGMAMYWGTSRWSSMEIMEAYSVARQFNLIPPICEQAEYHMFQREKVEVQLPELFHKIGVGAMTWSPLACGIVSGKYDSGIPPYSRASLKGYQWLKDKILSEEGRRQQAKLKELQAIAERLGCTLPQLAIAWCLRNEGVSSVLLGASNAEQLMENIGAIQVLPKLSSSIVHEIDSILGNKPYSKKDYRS

Structure (SMILES) | cell count [1] | inhibition [1] | inhibition of aggregation [2] | nuclei count [2] [%] | inhibition [3] | nuclei count [3] [%] | fluorescence slope [4] | NADPH fluorescence slope [5] | fluorescence slope [6] | inhibition [7] | inhibition [8]
CCOc1ccccc1NC(=O)C1CCCN(C(=O)NCc2ccccc2)C1 (configuration not stated) | 684 | -7.7% (inactive) | -15.4% (inactive) | 114 | -96.5% (inactive) | 106 | -0.448 (inactive) | 8e-05 (inactive) | 0.00645 (inactive) | 5.61% (inactive) | -20.5% (inactive)
CC(=O)Nc1cccc(NC(=O)CSc2nnnn2C(C)C)c1 | 638 | 1.6% (inactive) | 13.7% (inactive) | 62.3 | -46.4% (inactive) | 120 | -0.436 (inactive) | -2.6e-05 (inactive) | 0.00495 (inactive) | 12.9% (inactive) | 12.5% (inactive)
CN(C(=O)COC(=O)C1CCN(S(=O)(=O)c2cccs2)CC1)C1CCS(=O)(=O)C1 (configuration not stated) | 385 | -2.7% (inactive) | 6% (inactive) | 51.8 | -190% (inactive) | 120 | -0.571 (inactive) | -4.2e-05 (inactive) | 0.00447 (inactive) | -5.26% (inactive) | 1.49% (inactive)
CC(c1nnc(SCC(=O)Nc2sccc2C#N)n1-c1ccc(Cl)cc1)N(C)C (configuration not stated) | 539 | -20.1% (inactive) | 2% (inactive) | 101 | -28.9% (inactive) | 143 | -0.463 (inactive) | -2.7e-05 (inactive) | 0.00514 (inactive) | 17.6% (inactive) | 25.1% (inactive)
C=CCN1C(=O)/C(=C2\SC(N3CCOCC3)=NC2=O)c2cc(Br)ccc21 | 418 | 3.5% (inactive) | 22.3% (inactive) | 100 | -76% (inactive) | 86.1 | -0.519 (inactive) | -8.4e-05 (inactive) | 0.00286 (inactive) | -11.1% (inactive) | -37.3% (inactive)
Clc1ccccc1OCc1nn2c(-c3ccncc3)nnc2s1 | 352 | 2.6% (inactive) | 35.5% (inactive) | 91.1 | -23.5% (inactive) | 118 | -0.298 (inactive) | -6.4e-05 (inactive) | 0.00567 (inactive) | 8.19% (inactive) | -3.24% (inactive)
Cc1ccc(O)c(NC(=O)COc2cc(C)ccc2C)c1 | 431 | 11.4% (inactive) | 3% (inactive) | 106 | -71.5% (inactive) | 115 | -0.473 (inactive) | 4.1e-05 (inactive) | 0.00732 (inactive) | -3.99% (inactive) | -13.6% (inactive)
O=C(NCc1ccco1)C1CC(=O)N(c2ccc(F)cc2)C1 (configuration not stated) | 375 | 3.6% (inactive) | -0.9% (inactive) | 97.4 | -34.5% (inactive) | 124 | -0.593 (inactive) | -2e-05 (inactive) | 0.00568 (inactive) | 3.07% (inactive) | 12% (inactive)
CCOC(=O)CNC(=O)c1c(C)nn(-c2ccccc2)c1Cl | 389 | 1.9% (inactive) | 0.1% (inactive) | 56.2 | -152% (inactive) | 127 | -0.571 (inactive) | -5.1e-06 (inactive) | 0.00495 (inactive) | -45.3% (inactive) | 99.2% (active)
Cc1ccc(NC(=O)CSc2nnc(CSc3nc(C)cc(C)n3)n2Cc2ccco2)c(C)c1 | 655 | 1.6% (inactive) | 1.3% (inactive) | 79.3 | -23.6% (inactive) | 108 | -0.454 (inactive) | 5.9e-05 (inactive) | 0.0102 (inactive) | -22% (inactive) | -4.45% (inactive)
O=C1CN(c2ccccc2F)C(=O)CN1c1ccccc1F | 330 | -2.3% (inactive) | -2.1% (inactive) | 97.5 | -61.6% (inactive) | 89.8 | -0.476 (inactive) | -3.1e-05 (inactive) | 0.00583 (inactive) | 14.9% (inactive) | 14.3% (inactive)
CCOC(=O)CSC1=Nc2ccccc2C2=NC(CC(=O)NCc3cccs3)C(=O)N12 (configuration not stated) | 224 | 7.2% (inactive) | 13.9% (inactive) | 81.6 | 26% (inactive) | 78.1 | -0.572 (inactive) | -5.5e-05 (inactive) | 0.00528 (inactive) | 0.227% (inactive) | 9.15% (inactive)
O=S(=O)(c1ccc(OCC(O)CN2CCc3ccccc3C2)cc1)N1CCOCC1 (configuration not stated) | 749 | 1.6% (inactive) | 6.1% (inactive) | 114 | -51.2% (inactive) | 132 | -0.549 (inactive) | 1.9e-05 (inactive) | 0.00569 (inactive) | 15.9% (inactive) | 26.7% (inactive)
O=S(=O)(NCCc1ccccc1F)c1cccc(S(=O)(=O)N2CCOCC2)c1 | 434 | 5.7% (inactive) | 6.4% (inactive) | 105 | -14.8% (inactive) | 110 | -0.584 (inactive) | 1.5e-06 (inactive) | 0.00428 (inactive) | 9.49% (inactive) | 13% (inactive)
Cc1cc(C)c(-c2cc(C(=O)Nc3c(C)n(C)n(-c4ccccc4)c3=O)[nH]n2)c(O)c1 | 434 | 1.8% (inactive) | -1.8% (inactive) | 111 | -51.7% (inactive) | 105 | -0.585 (inactive) | 3.8e-05 (inactive) | 0.00571 (inactive) | 8.55% (inactive) | 101% (active)
O=S(=O)(c1ccc(OCC(O)CN2CCN(c3ccccc3)CC2)cc1)N1CCOCC1 (configuration not stated) | 603 | -34.9% (inactive) | -19.9% (inactive) | 104 | -19.7% (inactive) | 108 | -0.214 (inactive) | -1.7e-05 (inactive) | 0.00626 (inactive) | 13.5% (inactive) | -5.1% (inactive)
Cc1cccc(N2CCN(C(=O)c3cc4c(=O)[nH]c5ccccc5c4n3C)CC2)c1C | 228 | 5.8% (inactive) | 5.3% (inactive) | 85.4 | -26.1% (inactive) | 106 | -0.529 (inactive) | -2.8e-05 (inactive) | 0.00424 (inactive) | 9.93% (inactive) | -17.5% (inactive)
COc1ccc(CCNS(=O)(=O)c2ccc3c(c2)OCCO3)cc1 | 361 | 4.2% (inactive) | 2.3% (inactive) | 102 | 33.5% (inactive) | 106 | -0.466 (inactive) | -3.5e-05 (inactive) | 0.00491 (inactive) | 14.6% (inactive) | 16.5% (inactive)
Cc1[nH]n2c(=O)cc(Cc3ccccc3)nc2c1C#N | 786 | -6.7% (inactive) | 8.8% (inactive) | 106 | -15.8% (inactive) | 100 | -0.538 (inactive) | -3.6e-05 (inactive) | 0.00532 (inactive) | 15.1% (inactive) | 22% (inactive)
CCOC(=O)Nc1sc(=S)n(C)c1C | 719 | -12.5% (inactive) | -2.4% (inactive) | 95.3 | 15.9% (inactive) | 95.4 | -0.545 (inactive) | 2.1e-05 (inactive) | 0.00684 (inactive) | 12.9% (inactive) | 28.8% (inactive)
O=S(=O)(CCOc1ccccc1)c1nc2ccccc2[nH]1 | 332 | -11.8% (inactive) | -12.8% (inactive) | 99.9 | -77.3% (inactive) | 106 | -0.566 (inactive) | -9e-05 (inactive) | 0.00411 (inactive) | 19.7% (inactive) | 13.7% (inactive)
Cc1cc2oc(C(=O)NC3CCS(=O)(=O)C3)c(C)c2cc1C (configuration not stated) | 328 | 5.6% (inactive) | -2.9% (inactive) | 97 | -75.1% (inactive) | 118 | -0.576 (inactive) | -3.1e-05 (inactive) | 0.00365 (inactive) | 9.17% (inactive) | -12% (inactive)
CCN1CCN(CCCNC(=O)c2cn(CCOC)c(=O)c3c2c2ccccc2n3C)CC1 | 451 | -6.3% (inactive) | 5.8% (inactive) | 103 | -2.9% (inactive) | 106 | -0.569 (inactive) | -1.9e-06 (inactive) | 0.00513 (inactive) | -6.82% (inactive) | 0.455% (inactive)
O=C(Nc1ccccc1)c1ccc(NCC2CCCO2)c(S(=O)(=O)N2CCOCC2)c1 (configuration not stated) | 637 | -1.5% (inactive) | 0.8% (inactive) | 108 | -99.7% (inactive) | 98.8 | -0.453 (inactive) | 1.2e-05 (inactive) | 0.00503 (inactive) | 5.98% (inactive) | 15.7% (inactive)
O=c1c2ccccc2c(C=Nc2ccc(Cl)cn2)c(O)n1-c1cc(Cl)ccc1N1CCOCC1 | 164 | 14.4% (inactive) | -6.2% (inactive) | 83.8 | -0.8% (inactive) | 90.3 | -0.551 (inactive) | -6e-05 (inactive) | 0.00995 (inactive) | 7.35% (inactive) | -5.13% (inactive)
Cc1ccc(S(=O)(=O)n2nc(OC(=O)c3ccco3)cc2N)cc1 | 512 | -8.3% (inactive) | -12% (inactive) | 115 | -8.9% (inactive) | 150 | -0.554 (inactive) | -9.4e-05 (inactive) | 0.00488 (inactive) | -8.24% (inactive) | -6.95% (inactive)
Cn1c(=O)cc(SCC(=O)NCC2CCCO2)c2ccc(Cl)cc21 (configuration not stated) | 467 | -11.6% (inactive) | 3.4% (inactive) | 107 | 26.9% (inactive) | 93.8 | -0.549 (inactive) | -3.4e-05 (inactive) | 0.00522 (inactive) | 10.3% (inactive) | 9.81% (inactive)
